SMILES strings stand for the structures. Activity calls are given as the source filed them. No cut-off for these calls is given here.

Data set [1] deals with Radical scavenging activity. Briefly: Antioxidant activity assessed as inhibition of DPPH-induced free radical generation at 80 uM after 30 mins relative to control. The class given is functional. An outline of the steps:
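DPPH scavenging given as % inhibition of DPPH absorbance, with values derived from a standard dose–response curve of vitamin C (0–500 µM). Mean ± SEM, N = 9.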

Data set [2] relates to Cortical neurone. As to the kind of experiment: Anti-ischemic activity in Sprague-Dawley rat cortical neurons assessed as reduction of oxygen-glucose deprivation-induced intracellular oxidative stress at 10 uM incubated for 30 mins prior to induction of oxygen-glucose deprivation and maintained during entire period of oxygen-glucose deprivation/reoxygenation measured after 1 hr by H2DCFDA staining-based […] microscopic analysis. The class given is functional, cell-based. An outline of the steps: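 Neurons pretreated 30 min before 90 min OGD, with treatment kept through reoxygenation. H2DCFDA loaded 1 h after reoxygenation; intracellular oxidative stress read as rise in fluorescence intensity 2 h later by imaging.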

Data set [3] concerns Cortical neurone. As to the kind of experiment: Anti-ischemic activity in Sprague-Dawley rat cortical neurons assessed as reduction of oxygen-glucose deprivation/reoxygenation-induced neuronal injury at 10 uM incubated for 30 mins prior to induction of oxygen-glucose deprivation and maintained during entire period of oxygen-glucose deprivation/reoxygenation measured after 9 hrs by LDH assay. The data set is classed as functional. An outline of the steps: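 Rat cortical neurons given 90 min oxygen-glucose deprivation, then 9 h reoxygenation. Compound, MK801 or trolox (10 µM or indicated concentrations) applied 30 min before OGD and kept through OGD/R. Neuronal injury read by LDH assay; mean ± SEM, N = 24.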

Data set [4] can be described thus: Antioxidant activity assessed as AAPH-induced free radical scavenging activity at 25 uM preincubated for 30 mins followed by AAPH induction measured every 5 mins for 9 hrs by ORAC assay relative to vehicle-treated control. The data set is classed as functional. An outline of the steps: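 ORAC: area under the fluorescence decay curve (netAUC) expressed as fold change relative to vehicle control. Mean ± SEM, N = 12; trolox included as reference.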

Data set [5] is described as follows: Cytotoxicity against Sprague-Dawley rat cortical neurons assessed as cell viability at 10 uM by LDH assay. The following applies: cortical neurone.
Data set [6] deals with Cortical neurone. Briefly: Anti-excitotoxic activity in Sprague-Dawley rat cortical neurons assessed as reduction of NMDA-evoked neuronal injury at 10 uM incubated for 30 mins prior to NMDA induction and maintained during NMDA induction for 15 mins measured after 9 hrs. The data set is classed as functional. An outline of the steps:
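Rat cortical neurons exposed to NMDA for 15 min, then incubated 9 h. Compound or MK801 (10 µM) added 30 min before and kept during NMDA. Injury scored as % inhibition of LDH release, given as median with interquartile range; N = 9–18.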

Data set [7] has as its system Cortical neurone. Briefly: Anti-excitotoxic activity in Sprague-Dawley rat cortical neurons assessed as inhibition of NMDA-induced intracellular calcium uptake at 10 uM incubated for 30 mins prior to NMDA induction measured after 50 secs by fluo-3 AM staining-based […] microscopic analysis. The class given is functional, cell-based. An outline of the steps: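 Cultured rat cortical neurons loaded with Fluo-3 AM for 30 min with or without 10 µM compound, then exposed to NMDA. Intracellular free Ca2+ read 50 s after NMDA as fold change in integrated fluorescence density of Ca2+-bound Fluo-3 over basal. Median, interquartile range and min–max reported; N = 4–5; compared with NMDA-treated group.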
(In general: A change in cytosolic calcium serves as a functional read-out for many receptors and channels.)

The subject of data set [8] is Radical scavenging activity. As to the kind of experiment: Antioxidant activity assessed as inhibition of DPPH-induced free radical generation at 1 to 500 uM after 30 mins relative to control. The class given is functional. On the technique in general: The DPPH test is a chemical assay of radical scavenging.

`CC1(C)[C@@H]2C[C@H]1C(/C=C/c1ccc(O)cc1)=CC2=O`: the inhibition in data set [1] turned out to be 19.1%. Also, in the data set with Cortical neurone [2], the result was inactive. Moreover, the outcome in the data set on Cortical neurone [3] and in the data set with Cortical neurone [6] was Active. Moreover, the fold change (FC) in data set [4] is 10.7. Besides, the Activity entry in data set [5] is listed as “Non-toxic”.

Regarding `Cc1c(C)c2c(c(C)c1O)CCC(C)(C(=O)O)O2` (stereo not given), the fold change (FC) in data set [4] was determined as 3.11.

On to `CC1(C)[C@@H]2C[C@H]1C(/C=C/c1cccnc1)=CC2=O`, for which the inhibition result in data set [1] is “inactive”. The fold change (FC) in data set [4] was 1.59. Further, the Activity entry in data set [5] is “Non-toxic”.

As to `CC1(C)[C@@H]2C[C@H]1C(/C=C/c1ccc(O)c(Br)c1)=CC2=O`, the inhibition in data set [1] is 29.4%. The fold change (FC) in data set [4] turned out to be 11.6. Moreover, the Activity result in data set [5] is given as “Non-toxic”.

Regarding `COc1ccc(/C=C/C2=CC(=O)[C@H]3C[C@@H]2C3(C)C)cc1OC`, the inhibition entry in data set [1] was “inactive”. Also, the fold change (FC) in data set [4] is 2.73. Besides, in data set [5], the Activity entry is “Non-toxic”.

`COc1ccc(/C=C/C2=CC(=O)[C@H]3C[C@@H]2C3(C)C)cc1`: the inhibition entry in data set [1] was “inactive”. Moreover, in data set [4], the fold change (FC) turned out to be 2.64. Besides, the Activity entry in data set [5] is “Non-toxic”.

As for `COc1cc(/C=C/C2=CC(=O)[C@H]3C[C@@H]2C3(C)C)cc(O)c1O` [SP-8356], the inhibition in data set [1] turned out to be 83.6%. Further, the outcome in the data set on Cortical neurone [2], with Cortical neurone [3] and with Cortical neurone [6] was Active. Besides, in data set [4], the fold change (FC) came to 6.86. Moreover, the Activity result in data set [5] is “Non-toxic”. In addition, in the data set with Cortical neurone [7], the inhibition result is “Active”.

With `CC1(C)[C@@H]2C[C@H]1C(/C=C/c1ccc(O)c(O)c1)=CC2=O`, the inhibition in data set [1] was determined as 91.6%. For the same molecule, the outcome in the data set on Cortical neurone [2], with Cortical neurone [3] and in the data set on Cortical neurone [6] was Active. Besides, in data set [4], the fold change (FC) was determined as 9.09. Besides, in data set [5], the Activity entry was “Non-toxic”.

In the case of `COc1cc(O)ccc1/C=C/C1=CC(=O)[C@H]2C[C@@H]1C2(C)C`, the inhibition in data set [1] came to 38.1%. Also, the fold change (FC) in data set [4] was determined as 7.37. For the same molecule, in data set [5], the Activity entry is given as “Non-toxic”.

For the molecule `COc1cc(O)cc(OC)c1/C=C/C1=CC(=O)[C@H]2C[C@@H]1C2(C)C`, the inhibition in data set [1] came to 55.8%. Also, the fold change (FC) in data set [4] was determined as 11.5. Besides, the Activity entry in data set [5] was “Non-toxic”.

With `CC1(C)[C@@H]2C[C@H]1C(/C=C/c1ccc(F)cc1)=CC2=O`, the inhibition entry in data set [1] was “inactive”. Besides, the fold change (FC) in data set [4] is 1.81. The Activity result in data set [5] was “Non-toxic”.

As to `CC1(C)[C@@H]2C[C@H]1C(/C=C/c1ccncc1)=CC2=O`, the inhibition result in data set [1] is “inactive”. In addition, in data set [4], the fold change (FC) amounted to 1.56. Besides, in data set [5], the Activity entry is listed as “Non-toxic”.

Regarding `CC1(C)[C@@H]2C[C@H]1C(/C=C/c1ccccc1)=CC2=O`, in data set [1], the inhibition entry was “inactive”. Further, in data set [4], the fold change (FC) is 1.92. Besides, in data set [5], the Activity entry is recorded as “Non-toxic”.

As to `O=C1O[C@H]([C@@H](O)CO)C(O)=C1O`, the inhibition in data set [8] was 74%.

Consider `C[C@]12N[C@H](Cc3ccccc31)c1ccccc12` [DIZOCILPINE], for which the result in the data set on Cortical neurone [3] and in the data set on Cortical neurone [6] was Active. Besides, in data set [5], the Activity result is “Non-toxic”.

Take `CC1(C)[C@@H]2C[C@H]1C(/C=C/c1cccc(O)c1)=CC2=O`: the inhibition entry in data set [1] is “inactive”. Also, the fold change (FC) in data set [4] turned out to be 5.11. Moreover, the Activity result in data set [5] is given as “Non-toxic”.

Regarding `CC1(C)[C@@H]2C[C@H]1C(/C=C/c1ccccn1)=CC2=O`, the inhibition result in data set [1] is “inactive”. In data set [4], the fold change (FC) turned out to be 1.63. Besides, the Activity result in data set [5] is listed as “Non-toxic”. Further, the result in the data set on Cortical neurone [6] was Active.

With `CC1(C)[C@@H]2C[C@H]1C(/C=C/c1ccccc1O)=CC2=O`, the inhibition in data set [1] was 4.64%. The fold change (FC) in data set [4] was determined as 6.84. Besides, the Activity entry in data set [5] is recorded as “Non-toxic”.

Regarding `CC1(C)[C@@H]2C[C@H]1C(/C=C/c1ccc(-c3ccccc3)cc1)=CC2=O`, the inhibition result in data set [1] is “inactive”. Moreover, in data set [4], the fold change (FC) was determined as 1.85. Besides, the Activity result in data set [5] is “Non-toxic”.

In the case of `CC1(C)[C@@H]2C[C@H]1C(/C=C/c1ccc(-n3cccc3)cc1)=CC2=O`, the inhibition result in data set [1] was “inactive”. In addition, the fold change (FC) in data set [4] was determined as 6.81. Moreover, the Activity entry in data set [5] is recorded as “Non-toxic”.

As to `COc1cc(/C=C/C2=CC(=O)[C@H]3C[C@@H]2C3(C)C)cc(OC)c1`, in data set [1], the inhibition entry is “inactive”. Also, in data set [4], the fold change (FC) turned out to be 3.14. Further, the Activity entry in data set [5] is on record as “Non-toxic”.

With `COc1ccc(OC)c(/C=C/C2=CC(=O)[C@H]3C[C@@H]2C3(C)C)c1`, the inhibition result in data set [1] is “inactive”. Also, in data set [4], the fold change (FC) was 2.25. Moreover, the Activity result in data set [5] is recorded as “Non-toxic”.

`CC1=CC(=O)[C@H]2C[C@@H]1C2(C)C` [LEVOVERBENONE]: the inhibition entry in data set [1] was “inactive”. For the same molecule, the fold change (FC) in data set [4] stood at 1.19. The Activity entry in data set [5] was “Non-toxic”.

Consider `COc1ccc(/C=C/C2=CC(=O)[C@H]3C[C@@H]2C3(C)C)c(O)c1`, for which the inhibition in data set [1] turned out to be 51.2%. Also, in data set [4], the fold change (FC) was found to be 9.48. In addition, the Activity entry in data set [5] is listed as “Non-toxic”. In addition, the result in the data set with Cortical neurone [6] was Active.

As a reminder, the inhibition is the change of the read-out against control, counted positive when it falls.

The values are drawn from ChEMBL document CHEMBL2424605, “Discovery of novel (1S)-(-)-verbenone derivatives with anti-oxidant and anti-ischemic effects” (Bioorg Med Chem Lett, 2013).
